Like-named read-outs stand apart in the source and are kept apart here.
How the values were obtained:
[1] = molecular target: human SV2A protein; details: cited from earlier work
[2] = molecular target: T1, SV2A (Macaca mulatta, UniProt H9EQH8); format: in vivo, rhesus monkeys (Macaca mulatta); details: for Regional distribution volume (VT): 1TC model; for Regional non-displaceable binding potential (BPND): baseline scans (n = 4), reference region centrum semiovale
Summary of the method: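 Fasted rhesus monkeys were immobilised with ketamine (10 mg/kg im) and maintained on isoflurane (1.5–2.5% in oxygen). Radiotracer was infused iv over 3 min after a transmission scan, and dynamic list-mode data were collected for 120 min. MR-defined ROIs gave time–activity curves. VT came from a 1TC model with metabolite-corrected arterial plasma input, and BPND from VT with centrum semiovale as reference.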

[3] = molecular target: T1, SV2A; experiment: SV2A occupancy from occupancy plot; format: in vivo, rhesus monkeys (Macaca mulatta); details: 0.15 mg/kg UCB-J, 10 min before 5-[^18F]UCB-J injection
Summary of the method: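 Baseline and blocking PET scans were run with iv radiotracer and arterial input. Regional VT came from 1TC kinetic modelling. Occupancy was derived from an occupancy plot of baseline regional VT against the baseline-minus-blocking VT difference.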

[4] = molecular target: T1, SV2A; details: same dose of UCB-J (0.15 mg/kg), measured with [^11C]UCB-J; cited from earlier work
[5] = Radiotracer free fraction; format: in vitro ADME, rhesus monkeys (Macaca mulatta); details: ultrafiltration; rhesus monkey plasma; n = 4
Summary of the method: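 Plasma ultrafiltration was used. fP was taken as filtrate radioactivity concentration divided by total plasma activity, measured in triplicate per scan.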

[6] = Plasma metabolite analysis; format: in vivo, rhesus monkeys (Macaca mulatta); details: 30 min after injection; rhesus monkey arterial plasma; n = 4
[7] = baseline scan, centrum semiovale
[8] = baseline scan, cingulate cortex
[9] = baseline scan, nucleus accumbens
[10] = baseline scan, occipital cortex

T1 sequence (H9EQH8 1-742): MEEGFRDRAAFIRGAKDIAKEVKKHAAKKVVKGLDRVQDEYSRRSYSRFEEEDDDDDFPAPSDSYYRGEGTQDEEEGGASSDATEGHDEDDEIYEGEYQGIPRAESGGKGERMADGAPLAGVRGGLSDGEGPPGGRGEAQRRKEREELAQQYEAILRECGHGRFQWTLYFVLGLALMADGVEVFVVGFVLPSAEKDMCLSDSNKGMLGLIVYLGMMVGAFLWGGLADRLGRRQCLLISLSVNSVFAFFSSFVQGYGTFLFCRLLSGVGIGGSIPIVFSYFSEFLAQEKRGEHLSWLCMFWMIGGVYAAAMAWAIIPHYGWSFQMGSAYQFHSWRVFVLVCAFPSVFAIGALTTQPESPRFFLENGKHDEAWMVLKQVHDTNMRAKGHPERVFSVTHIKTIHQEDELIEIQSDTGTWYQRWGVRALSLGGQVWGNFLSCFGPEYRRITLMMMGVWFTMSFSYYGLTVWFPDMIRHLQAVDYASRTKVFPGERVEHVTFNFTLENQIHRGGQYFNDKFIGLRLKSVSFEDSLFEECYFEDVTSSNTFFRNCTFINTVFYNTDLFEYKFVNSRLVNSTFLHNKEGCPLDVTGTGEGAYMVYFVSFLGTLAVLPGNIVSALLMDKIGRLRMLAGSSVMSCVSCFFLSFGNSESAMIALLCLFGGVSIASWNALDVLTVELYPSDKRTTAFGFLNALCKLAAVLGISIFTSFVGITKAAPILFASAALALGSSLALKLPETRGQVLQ

Regional distribution volume (VT) ([2]; baseline scan, amygdala) [mL/cm^−3] | Regional distribution volume (VT) ([2]; baseline scan, brainstem) [mL/cm^−3] | Regional distribution volume (VT) ([2]; baseline scan, caudate) [mL/cm^−3] | Regional distribution volume (VT) [2, 7] [mL/cm^−3] | Regional distribution volume (VT) ([2]; baseline scan, cerebellum) [mL/cm^−3] | Regional distribution volume (VT) [2, 8] [mL/cm^−3] | Regional distribution volume (VT) ([2]; baseline scan, frontal cortex) [mL/cm^−3] | Regional distribution volume (VT) ([2]; baseline scan, globus pallidus) [mL/cm^−3] | Regional distribution volume (VT) ([2]; baseline scan, hippocampus) [mL/cm^−3] | Regional distribution volume (VT) ([2]; baseline scan, insula) [mL/cm^−3] | Regional distribution volume (VT) [2, 9] [mL/cm^−3] | Regional distribution volume (VT) [2, 10] [mL/cm^−3] | Regional distribution volume (VT) ([2]; baseline scan, pons) [mL/cm^−3] | Regional distribution volume (VT) ([2]; baseline scan, putamen) [mL/cm^−3] | Regional distribution volume (VT) ([2]; baseline scan, temporal cortex) [mL/cm^−3] | Regional distribution volume (VT) ([2]; baseline scan, thalamus) [mL/cm^−3] | Structure (SMILES) | pIC50, binding affinity to human SV2A protein [1] | also measured
 |  |  |  |  |  |  |  |  |  |  |  |  |  |  |  | Cc1cnccc1CN1C[C@H](c2cc(F)c(F)c(F)c2)CC1=O [(S)-enantiomer] | 7.1 | 
5.0 | 5.7 | 6.6 | 6.9 | 5.7 | 7.2 | 7.2 | 6.3 | 5.7 | 6.8 | 6.3 | 6.6 | 6.1 | 6.6 | 6.5 | 6.3 | Cc1cnccc1CN1C[C@H](c2cc(F)c(F)c([18F])c2)CC1=O [(S)-5-[^18F]3, 4-(3,4-Difluoro-5-(fluoro-^18F)phenyl)-1-((3-methylpyridin-4-yl)methyl)pyrrolidin-2-one] |  | specific binding in brain ([2]; baseline scan, n = 1): lack of specific binding
 |  |  |  |  |  |  |  |  |  |  |  |  |  |  |  | CC[C@@H](C(N)=O)N1CCCC1=O [levetiracetam] |  | displacement of [^18F]UCB-J binding ([2]; levetiracetam 30 mg/kg i.v. at 90 min after radiotracer administration, 180-min scan with 5-[^18F]UCB-J): rapid reduction in radiotracer binding
 |  |  |  |  |  |  |  |  |  |  |  |  |  |  |  | Cc1cnccc1CN1C[C@@H](c2cc(F)c(F)c(F)c2)CC1=O [UCB-J] | 8.2 | SV2A occupancy by UCB-J [3]: 73%; SV2A occupancy by UCB-J [4]: 87%
24.1 ± 2.2 | 20.1 ± 2.8 | 40.3 ± 6.1 | 11.1 ± 1.6 | 30.5 ± 3.5 | 47.3 ± 7.5 | 48.9 ± 7.4 | 24.5 ± 3.1 | 31.3 ± 2.3 | 47.7 ± 7.5 | 45.7 ± 6.2 | 45.1 ± 6.9 | 19.8 ± 2.7 | 40.1 ± 6.8 | 42.8 ± 6.7 | 36.2 ± 5.2 | [11CH3]c1cnccc1CN1C[C@@H](c2cc(F)c(F)c(F)c2)CC1=O [[^11C]UCB-J] |  | Regional non-displaceable binding potential (BPND) ([2]; amygdala): 1.2 ± 0.4; Regional non-displaceable binding potential (BPND) ([2]; brainstem): 0.8 ± 0.2; Regional non-displaceable binding potential (BPND) ([2]; caudate): 2.7 ± 0.7; Regional non-displaceable binding potential (BPND) ([2]; cerebellum): 1.8 ± 0.3; Regional non-displaceable binding potential (BPND) ([2]; cingulate cortex): 3.3 ± 0.9; Regional non-displaceable binding potential (BPND) ([2]; frontal cortex): 3.5 ± 0.9; Regional non-displaceable binding potential (BPND) ([2]; globus pallidus): 1.2 ± 0.2; Regional non-displaceable binding potential (BPND) ([2]; hippocampus): 1.9 ± 0.3; Regional non-displaceable binding potential (BPND) ([2]; insula): 3.3 ± 0.8; Regional non-displaceable binding potential (BPND) ([2]; nucleus accumbens): 3.2 ± 0.7; Regional non-displaceable binding potential (BPND) ([2]; occipital cortex): 3.1 ± 0.7; Regional non-displaceable binding potential (BPND) ([2]; pons): 0.8 ± 0.2; Regional non-displaceable binding potential (BPND) ([2]; putamen): 2.6 ± 0.5; Regional non-displaceable binding potential (BPND) ([2]; temporal cortex): 2.9 ± 0.6; Regional non-displaceable binding potential (BPND) ([2]; thalamus): 2.3 ± 0.7; BPND values in all brain regions ([2]; baseline scans, all brain regions): > 0.75; plasma free fraction (fp) [5]: 43 ± 5%; intact parent radiotracer in plasma (parent fraction) [6]: 47 ± 12%

From PMC6810698 (European journal of nuclear medicine and molecular imaging, 2019)
